In ChEMBL document CHEMBL1156752, “Phosphinic tripeptides as dual angiotensin-converting enzyme C-domain and endothelin-converting enzyme-1 inhibitors” (J Med Chem, 2010):

Assays:
Neprilysin = Neprilysin (Homo sapiens, UniProt P08473); assay: Inhibition of human somatic NEP
How it was run: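 Human NEP (0.5 nM) preincubated 45 min with inhibitor, then Mca-Arg-Pro-Pro-Gly-Phe-Ser-Pro-Dpa-OH (5 μM, Km 2 μM) added. Run at 25 °C, pH 6.8 Hepes/NaCl/ZnCl2/Brij-35 buffer. Fluorescence increase read at ex 320/em 405 nm under initial rates. […] Ki obtained.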

[1] = molecular target: T1, Angiotensin-converting enzyme (Homo sapiens, UniProt P12821); assay: Inhibition of human somatic ACE C-terminal domain
[2] = molecular target: T2, Endothelin-converting enzyme 1 (Homo sapiens, UniProt P42892); assay: Inhibition of human somatic ECE1
T2 sequence (P42892 whole entry): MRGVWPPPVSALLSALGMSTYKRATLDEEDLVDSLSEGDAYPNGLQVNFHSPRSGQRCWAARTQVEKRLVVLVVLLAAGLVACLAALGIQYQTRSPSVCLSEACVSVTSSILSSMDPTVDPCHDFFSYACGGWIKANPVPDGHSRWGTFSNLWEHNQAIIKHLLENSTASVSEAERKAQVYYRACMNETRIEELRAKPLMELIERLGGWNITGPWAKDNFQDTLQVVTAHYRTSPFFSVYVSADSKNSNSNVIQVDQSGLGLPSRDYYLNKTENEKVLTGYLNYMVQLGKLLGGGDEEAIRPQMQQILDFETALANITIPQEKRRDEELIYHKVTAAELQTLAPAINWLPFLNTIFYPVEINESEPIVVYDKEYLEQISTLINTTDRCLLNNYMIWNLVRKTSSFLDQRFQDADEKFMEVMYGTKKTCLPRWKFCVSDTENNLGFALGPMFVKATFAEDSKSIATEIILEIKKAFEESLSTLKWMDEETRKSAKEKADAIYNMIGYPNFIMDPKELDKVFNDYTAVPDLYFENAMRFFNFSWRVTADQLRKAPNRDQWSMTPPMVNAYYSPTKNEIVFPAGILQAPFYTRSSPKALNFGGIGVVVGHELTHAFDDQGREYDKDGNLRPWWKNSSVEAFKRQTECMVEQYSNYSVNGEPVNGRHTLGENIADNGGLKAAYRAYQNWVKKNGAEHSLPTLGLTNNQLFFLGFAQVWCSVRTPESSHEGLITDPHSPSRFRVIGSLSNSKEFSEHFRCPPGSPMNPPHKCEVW

Collagenase 3 = Collagenase 3 (Homo sapiens, UniProt P45452); assay: Inhibition of human MMP13
[3] = molecular target: T1, Angiotensin-converting enzyme; assay: Inhibition of human somatic ACE in presence of 1:50 diluted SHR rat plasma
How it was run: (§1)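 ACE (1 nM final) and inhibitor at various concentrations incubated 45 min in this plasma. Reaction started with Mca-Ala-Ser-Asp-Lys-Dpa-OH (15 μM). Fluorescence monitored. Apparent Ki derived.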

[4] = molecular target: T1, Angiotensin-converting enzyme; assay: Inhibition of human somatic ACE in presence of 1:100 diluted SHR rat plasma; assay type: cell-free; how it was run: as §1
[5] = molecular target: T1, Angiotensin-converting enzyme; assay: Inhibition of human somatic ACE in presence of 1:100 diluted SHR rat plasma complemented with 5 uM serum albumin; assay type: cell-free; how it was run: as §1
Rattus norvegicus [6] = assay: Antihypertensive activity in spontaneously hypertensive rat assessed as mean arterial pressure at 10 mg/kg, iv; assay type: functional, Artery
How it was run: (§2)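 Male SHR rats (250 g, 12 weeks old) anesthetized with Nesdonal (50 mg/kg ip), tracheotomized, body temperature kept at 37 °C. MAP recorded by femoral artery transducer. Inhibitor or vehicle ([…]) given as iv bolus through venous catheter after 20 min stabilization. MAP followed for 60 min, n = 6/dose.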

Rattus norvegicus [7] = assay: Antihypertensive activity in spontaneously hypertensive rat assessed as mean arterial pressure at 3 mg/kg, iv; assay type: functional, Artery; how it was run: as §2
Rattus norvegicus [8] = assay: Antihypertensive activity in spontaneously hypertensive rat assessed as mean arterial pressure at 30 mg/kg, iv; assay type: functional, Artery; how it was run: as §2
[9] = molecular target: T1, Angiotensin-converting enzyme; assay: Inhibition of human somatic ACE in presence of buffer
[10] = molecular target: T1, Angiotensin-converting enzyme; assay: Inhibition of human somatic ACE N-terminal domain
How it was run: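 Human somatic ACE (0.5 nM) preincubated 45 min with inhibitor, then Mca-Ala-Ser-Asp-Lys-Dpa-OH substrate (8 μM) added. Continuous fluorescence read at ex 320/em 405 nm under initial-rate conditions. […] Ki calculated per domain.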

Ki [1] [nM] | Ki (Neprilysin) [nM] | Ki [2] [nM] | Ki (Collagenase 3) [nM] | Structure (SMILES) | further results
0.4 | 68 | 240 | 30 | O=C(N[C@@H](Cc1ccccc1)P(=O)(O)C[C@@H](Cc1cc(-c2ccccc2)no1)C(=O)N[C@@H](Cc1ccccc1)C(=O)O)OCc1ccccc1 | –
12 | 52 | > 10000 | – | O=C(N[C@@H](Cc1ccccc1)P(=O)(O)CC(Cc1ccc(-c2ccccc2)cc1)C(=O)N[C@@H](Cc1c[nH]c2ccccc12)C(=O)O)OCc1ccccc1 (some centres undefined) | –
13 | 2500 | 910 | – | O=C(N[C@@H](Cc1ccccc1)P(=O)(O)CC(CC1CC(c2ccccc2)=NO1)C(=O)N[C@@H](Cc1c[nH]c2ccccc12)C(=O)O)OCc1ccccc1 (some centres undefined) | –
16 | 260 | 14 | – | O=C(N[C@@H](Cc1ccccc1)P(=O)(O)CC(Cc1cc(-c2ccccc2)no1)C(=O)N[C@@H](Cc1c[nH]c2ccccc12)C(=O)O)OCc1ccccc1 (some centres undefined) | –
– | 1.4 | 1.2 | – | O=C(N[C@@H](Cc1ccccc1)P(=O)(O)CC(Cc1ccccc1)C(=O)N[C@@H](Cc1c[nH]c2ccccc12)C(=O)O)OCc1ccccc1 (some centres undefined) | –
1.4 | 130 | 26 | 19 | O=C(N[C@@H](Cc1ccccc1)P(=O)(O)C[C@@H](Cc1cc(-c2ccccc2)no1)C(=O)N[C@@H](Cc1c[nH]c2ccccc12)C(=O)O)OCc1ccccc1 | –
36 | 1850 | 8 | 1200 | O=C(N[C@@H](Cc1ccccc1)P(=O)(O)C[C@H](Cc1cc(-c2ccccc2)no1)C(=O)N[C@@H](Cc1c[nH]c2ccccc12)C(=O)O)OCc1ccccc1 | Ki [3]: 1520 nM; Ki [4]: 500 nM; Ki [5]: 1510 nM; Activity (Rattus norvegicus [6]): 148 mmHg; Activity (Rattus norvegicus [8]): 96 mmHg; Ki [9]: 36 nM
3.8 | > 10000 | 7.7 | > 10000 | O=C(N[C@@H](Cc1ccccc1)P(=O)(O)CC(Cc1cc(-c2ccccc2)no1)C(=O)N[C@@H](Cc1ccccc1)C(=O)O)OCc1ccccc1 (single isomer, unassigned) | Ki [3]: 340 nM; Ki [4]: 32 nM; Ki [5]: 110 nM; Ki [9]: 3.8 nM

Second part, the compound before the results:

Structure (SMILES) | Ki [1] [nM] | Ki (Neprilysin) [nM] | Ki [2] [nM] | Ki (Collagenase 3) [nM] | further results
O=C(O)[C@H](Cc1ccc2c(c1)oc1ccccc12)NCP(=O)(O)O | – | – | – | – | IC50 (Neprilysin): 2300 nM
CS(=O)(=O)N[C@@H](CCCCN)C(=O)N[C@@H](Cc1ccccc1)P(=O)(O)CC1(C(=O)N[C@@H](Cc2c[nH]c3ccccc23)C(=O)O)CCCC1 | – | – | – | – | IC50 [1]: 2.5 nM; IC50 (Neprilysin): 90 nM
O=C(N[C@@H](Cc1ccccc1)P(=O)(O)CC(CC1CC(c2ccc(C(F)(F)F)cc2)=NO1)C(=O)N[C@@H](Cc1c[nH]c2ccccc12)C(=O)O)OCc1ccccc1 (some centres undefined) | 20 | > 5000 | > 5000 | – | –
O=C(N[C@@H](Cc1ccccc1)P(=O)(O)CC(CC1CC(c2ccc(-c3ccccc3)cc2)=NO1)C(=O)N[C@@H](Cc1c[nH]c2ccccc12)C(=O)O)OCc1ccccc1 (some centres undefined) | 25 | > 10000 | > 10000 | – | –
O=C(N[C@@H](Cc1ccccc1)P(=O)(O)C[C@@H](Cc1cc(-c2ccccc2)no1)C(=O)N[C@@H](Cc1ccc(O)cc1)C(=O)O)OCc1ccccc1 | – | – | – | 24 | –
C[C@H](NC(=O)C(CC1CC(c2ccccc2)=NO1)CP(=O)(O)[C@H](Cc1ccccc1)NC(=O)OCc1ccccc1)C(=O)O (some centres undefined) | 5 | 85 | 2100 | – | –
O=C(N[C@@H](Cc1ccccc1)P(=O)(O)C[C@H](Cc1cc(-c2ccccc2)no1)C(=O)N[C@@H](Cc1ccc(O)cc1)C(=O)O)OCc1ccccc1 | – | 6700 | 14 | […] | Ki [3]: […]; Ki [4]: […]; Ki [5]: […]; Activity (Rattus norvegicus [6]): 132 mmHg; Activity (Rattus norvegicus [7]): 147 mmHg
O=C(N[C@@H](Cc1ccccc1)P(=O)(O)C1CCC[C@H]1C(=O)N[C@@H](Cc1c[nH]c2ccccc12)C(=O)O)OCc1ccccc1 (single isomer, unassigned) | 3 | > 50000 | > 50000 | – | Ki [10]: 2500 nM
O=C(N[C@H]1CCS[C@H]2CCC[C@@H](C(=O)O)N2C1=O)[C@@H](S)Cc1ccccc1 [OMAPATRILAT] | 6 | 9 | – | – | –
